Experimental data from ChEMBL document CHEMBL4602735, “Discovery of (1H-Pyrazolo[3,4-c]pyridin-5-yl)sulfonamide Analogues as Hepatitis B Virus Capsid Assembly Modulators by Conformation Constraint” (J Med Chem, 2020).
Values belong to the molecule of their own block, whether it stands above or below them. Active and inactive are the calls of the source. The rule behind the calls is not given here.

How the values were obtained:
Hepatitis B virus [1] = test: Antiviral activity against HBV infected in human HepG2.A64 cells containing reverse transcriptase L180M/T184L/M204V mutant assessed as reduction in viral replication incubated for 6 days by PCR analysis; format: functional, organism-based; settings: HepG2.A64, 144 h
Outline: (§1)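 Wild-type HBV replication measured in HepAD38 and HepG2.2.15 cells, lamivudine/entecavir-resistant HBV in HepG2.A64 cells (rtL180M+rtT184L+rtM204V) and multidrug-resistant HBV in HepG2.1403F cells (rtL180M+rtM204V+rtS202G+rtN236T). Read-out is reduction of HBV DNA. EC50 is reported as mean ± SD.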

Hepatitis B virus [2] = test: Antiviral activity against HBV infected in human HepAD38 cells assessed as inhibition of intracellular viral RNA accumulation at 2 uM for 4 days by qPCR or qRT-PCR relative to control; format: functional, organism-based
Outline: (§2)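 HepAD38 or HepG2.2.15 cells were treated at 2 µM for 4 days, with medium replaced every 2 days. Intracellular and extracellular DNA and RNA were quantified by qPCR or qRT-PCR, and HBeAg and HBsAg by ELISA. Results were compared with DMSO vehicle as mean ± SD, using a two-tailed t-test.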

[3] = Intrinsic clearance in mouse liver microsomes; format: ADME, Microsome; settings: read-out: CLH
[4] = Solubility in pH 6.8 phosphate buffer at 1 mg at 25 degC by HPLC analysis; format: physicochemical; settings: BLD = below limit of detection
Outline: (§3)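 Solubility determined in water or 0.067 M phosphate buffer at pH 5.8, 6.8 and 7.4. Values are reported in mg/mL; ND means below the detection limit.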

[5] = AUC in C57BL/6 mouse liver at 100 mg/kg, po measured from 5 mins to 24 hrs by HPLC analysis; format: ADME, organism-based; set-up: time 0.083-24 hr, dose 100 mg/kg, route oral; settings: in vivo
Outline: (§4)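 Male C57BL/6 mice, n=3. Dosing 20 mg/kg i.v. or 100 mg/kg p.o. of parent; prodrug p.o. at 100 or 200 mg/kg. The parent compound was measured in blood/plasma and in liver from 5 min onward. Readouts were Cmax, Tmax, t1/2, CL, AUC and oral bioavailability.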

Hepatitis B virus [6] = test: Antiviral activity against HBV infected in human HepG2.2.15 cells assessed as inhibition of intracellular viral RNA accumulation at 2 uM for 4 days by qPCR or qRT-PCR relative to control; format: functional, organism-based; settings: HepG2 2.2.15; outline: as §2
[7] = AUC in C57BL/6 mouse plasma at 20 mg/kg, iv measured from 5 mins to 24 hrs by HPLC analysis; format: ADME, organism-based; set-up: dose 20 mg/kg, time upper 24 hr, time lower 0.083 hr, route intravenous; outline: as §4
[8] = Cmax in C57BL/6 mouse liver at 100 mg/kg, po measured from 5 mins to 24 hrs by HPLC analysis; format: ADME, organism-based; set-up: dose 100 mg/kg, route oral; settings: in vivo; outline: as §4
[9] = Cytotoxicity in human HepAD38 cells assessed as induction of cell killing; format: cell-based
[10] = AUC in C57BL/6 mouse plasma at 100 mg/kg, po measured from 5 mins to 24 hrs by HPLC analysis; format: ADME, organism-based; set-up: time upper 24 hr, dose 100 mg/kg, time lower 0.083 hr, route oral; outline: as §4
Hepatitis B virus [11] = test: Antiviral activity against HBV infected in human HepAD38 cells assessed as inhibition of intracellular viral DNA accumulation at 2 uM for 4 days by qPCR or qRT-PCR relative to control; format: functional, organism-based; outline: as §2
Hepatitis B virus [12] = test: Antiviral activity against HBV genotype D in hydrodynamic injection-based C57BL/6 mouse model of HBV infection assessed as inhibition of liver HBV DNA level at 100 mg/kg, po dosed twice daily for 7 days by real-time PCR analysis; format: functional, organism-based
Hepatitis B virus [13] = test: Antiviral activity against HBV infected in human HepG2.2.15 cells assessed as inhibition of intracellular viral DNA accumulation at 2 uM for 4 days by qPCR or qRT-PCR relative to control; format: functional, organism-based; settings: HepG2 2.2.15; outline: as §2
[14] = Half life in C57BL/6 mouse at 20 mg/kg, iv measured from 5 mins to 24 hrs by HPLC analysis; format: ADME, organism-based; settings: in vivo; outline: as §4
Hepatitis B virus [15] = test: Antiviral activity against HBV genotype D in hydrodynamic injection-based C57BL/6 mouse model of HBV infection assessed as inhibition of serum HBV DNA level at 50 mg/kg, po dosed twice daily for 7 days by real-time PCR analysis; format: functional, organism-based
[16] = Cytotoxicity in human HepG2 cells assessed as induction of cell killing; format: cell-based
Hepatitis B virus [17] = test: Inhibition of HBsAg secretion in HBV infected human HepG2.2.15 cells at 2 uM for 4 days by ELISA; format: functional, organism-based; settings: HepG2 2.2.15; outline: as §2
[18] = AUC in C57BL/6 mouse liver at 20 mg/kg, iv measured from 5 mins to 24 hrs by HPLC analysis; format: ADME, organism-based; set-up: time lower 0.083 hr, dose 20 mg/kg, time upper 24 hr, route intravenous; settings: in vivo; outline: as §4
Hepatitis B virus [19] = test: Antiviral activity against HBV infected in human HepAD38 cells assessed as reduction in viral DNA levels incubated for 6 days by PCR analysis; format: functional, organism-based; settings: HePAD38, 144 h
[20] = Tmax in C57BL/6 mouse blood at 100 mg/kg, po measured from 5 mins to 24 hrs by HPLC analysis; format: ADME, organism-based
Outline: (§5)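 Male C57BL/6 mice, single oral dose of prodrug at 100 or 200 mg/kg; blood and liver levels of the parent compound measured over time; N=3; Tmax taken from the concentration–time profiles.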

[21] = Clearance in C57BL/6 mouse at 20 mg/kg, iv measured from 5 mins to 24 hrs by HPLC analysis; format: ADME, organism-based; settings: in vivo; outline: as §4
Hepatitis B virus [22] = test: Antiviral activity against HBV genotype D in hydrodynamic injection-based C57BL/6 mouse model of HBV infection assessed as inhibition of liver HBV DNA level at 50 mg/kg, po dosed twice daily for 7 days by real-time PCR analysis; format: functional, organism-based
[23] = Selectivity index, ratio of CC50 for cytotoxicity in human HepAD38 cells assessed as induction of cell killing to EC50 for antiviral activity against HBV infected in human HepAD38 cells assessed as reduction in viral DNA levels incubated for 6 days by PCR analysis; format: toxicity, cell-based; settings: read-out: Ratio CC50/EC50
[24] = Drug level in C57BL/6 mouse liver at 100 mg/kg, po measured after 5 mins by HPLC analysis; format: ADME, organism-based; settings: in vivo
Hepatitis B virus [25] = test: Antiviral activity against multidrug-resistant HBV infected in human HepG2.1403F cells assessed as reduction in viral replication incubated for 6 days by PCR analysis; format: functional, organism-based; settings: 144 h; outline: as §1
[26] = Oral bioavailability in C57BL/6 mouse liver at 100 mg/kg measured from 5 mins to 24 hrs by HPLC analysis; format: ADME, organism-based; outline: as §4
Hepatitis B virus [27] = test: Antiviral activity against HBV genotype D in hydrodynamic injection-based C57BL/6 mouse model of HBV infection assessed as inhibition of HBV replication at 50 mg/kg, po dosed once daily for 7 days by real-time PCR analysis; format: functional, organism-based
[28] = Tmax in C57BL/6 mouse liver at 100 mg/kg, po measured from 5 mins to 24 hrs by HPLC analysis; format: ADME, organism-based; outline: as §5
Hepatitis B virus [29] = test: Antiviral activity against HBV genotype D in hydrodynamic injection-based C57BL/6 mouse model of HBV infection assessed as inhibition of serum HBV DNA level at 100 mg/kg, po dosed twice daily for 7 days by real-time PCR analysis; format: functional, organism-based
Hepatitis B virus [30] = test: Antiviral activity against HBV infected in human HepG2.2.15 cells assessed as reduction in viral DNA levels incubated for 6 days by PCR analysis; format: functional, organism-based; settings: HepG2 2.2.15, 144 h
[31] = Cmax in C57BL/6 mouse blood at 100 mg/kg, po measured from 5 mins to 24 hrs by HPLC analysis; format: ADME, organism-based; set-up: dose 100 mg/kg, route oral; outline: as §4
Hepatitis B virus [32] = test: Inhibition of HBsAg secretion in HBV infected human HepAD38 cells at 2 uM for 4 days by ELISA; format: functional, organism-based; outline: as §2
[33] = Stability in pH 7.4 buffer assessed as compound hydrolysis level after 2 hrs at 37 degC by HPLC analysis; format: physicochemical; settings: pH 7.4, 2 h
Outline: (§6)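 Prodrug incubated in buffer (0.1 M HCl, pH 5.8, 6.8 or 7.4) at 37 °C; percent of compound remaining determined by HPLC; remaining percentage reported after 3 h, stability meaning no hydrolysis after 2 h.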

[34] = Solubility in water at 1 mg at 25 degC by HPLC analysis; format: physicochemical; outline: as §3
[35] = Half life in mouse plasma by HPLC analysis; format: ADME, cell-free
Outline: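 Prodrug incubated in plasma at 37 °C, with percent remaining determined by HPLC to derive half-life.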

[36] = Stability in 0.1M HCl solution assessed as compound remaining level at 37 degC by HPLC analysis; format: physicochemical; settings: buffer; outline: as §6
[37] = Stability in pH 6.8 buffer assessed as compound remaining level at 37 degC by HPLC analysis; format: physicochemical; outline: as §6
[38] = Solubility in pH 5.8 phosphate buffer at 1 mg at 25 degC by HPLC analysis; format: physicochemical; outline: as §3

Structure (SMILES): Cc1cc(Nc2nn(C3CC3)c3cnc(S(=O)(=O)N4CCC(O)CC4)cc23)ccc1F
EC50 (Hepatitis B virus [1]): 0.25 nM
inhibition (Hepatitis B virus [2]): Active
microsomal CLint [3]: 10.3 µL/min/mg
solubility [4]: Bld
AUC [5]: 142 nmol·h/g
inhibition (Hepatitis B virus [6]): Active
AUC [7]: 2.6 µg·h/mL
Cmax [8]: 32 nmol/g
CC50 [9]: > 100000 nM
AUC [10]: 1.58 µg·h/mL
inhibition (Hepatitis B virus [11]): Active
Activity (Hepatitis B virus [12]): inactive
inhibition (Hepatitis B virus [13]): Active
half-life [14]: 37.8 min
Activity (Hepatitis B virus [15]): inactive
CC50 [16]: > 100000 nM
inhibition (Hepatitis B virus [17]): inactive
AUC [18]: 62 nmol·h/g
EC50 (Hepatitis B virus [19]): 34 nM
Tmax [20]: 30 min
clearance [21]: 2.33 mL/min
Activity (Hepatitis B virus [22]): inactive
selectivity ratio at 144 h [23]: > 2940
Drug uptake [24]: > 10 nmol/g
EC50 (Hepatitis B virus [25]): 0.33 nM
bioavailability [26]: 12%
Activity (Hepatitis B virus [27]): inactive
Tmax [28]: 30 min
Activity (Hepatitis B virus [29]): inactive
EC50 (Hepatitis B virus [30]): 3.5 nM
Cmax [31]: 1.19 µM
inhibition (Hepatitis B virus [32]): inactive

Stability [33]: Stable
solubility [4]: Bld
solubility [34]: 1.51 mg/mL
half-life [35]: 47.2 min
Stability [36]: Stable
Stability [37]: Unstable
solubility [38]: 0.29 mg/mL
Structure (SMILES): Cc1cc(Nc2nn(C3CC3)c3cnc(S(=O)(=O)N4CCC(OC(=O)CN(C)C)CC4)cc23)ccc1F.O=C(O)C(F)(F)F
